Compound activity as filed in PubChem BioAssay.
Lmaj promast: Leishmania major promastigote growth inhibition | inhibition, % at 10 µM | Leishmania major promastigotes, resazurin fluorescence viability | hit rate 9% among 200,000 | AID 1063; in the data active = inhibition above about 50%;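 also: promastigotes grown with compound for 44 hours at 28 °C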
PTEN del growth: growth suppressors of cells with PTEN tumor suppressor deletion | HCT116 PTEN-null viability, CellTiter-Glo, 60 h; stronger effect = lower value | hit rate 1.2% among 140,000 | AID 827 | viability, % at 10 µM;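 active = viability at or below a set limit, 4 SD under the median of all tested compounds, cut at about 3.7% in these data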;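 also: PTEN knockout HCT116 line with beta catenin targeted HCT116 as companion control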
TNAP inh hiacc: TNAP (human) inhibition, high acceptor; P05186; purified TNAP, CDP-star luminescence, 1 M DEA; inhibition, % at 20 µM; hit rate 0.03% among 200,000;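 active = over 50% inhibition of tissue-nonspecific alkaline phosphatase at 20 µM in the single-dose screen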;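 also: plate controls were DMSO wells for no effect and EDTA-quenched wells as full inhibition for full effect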
Target sequence (P05186 whole entry, looked up): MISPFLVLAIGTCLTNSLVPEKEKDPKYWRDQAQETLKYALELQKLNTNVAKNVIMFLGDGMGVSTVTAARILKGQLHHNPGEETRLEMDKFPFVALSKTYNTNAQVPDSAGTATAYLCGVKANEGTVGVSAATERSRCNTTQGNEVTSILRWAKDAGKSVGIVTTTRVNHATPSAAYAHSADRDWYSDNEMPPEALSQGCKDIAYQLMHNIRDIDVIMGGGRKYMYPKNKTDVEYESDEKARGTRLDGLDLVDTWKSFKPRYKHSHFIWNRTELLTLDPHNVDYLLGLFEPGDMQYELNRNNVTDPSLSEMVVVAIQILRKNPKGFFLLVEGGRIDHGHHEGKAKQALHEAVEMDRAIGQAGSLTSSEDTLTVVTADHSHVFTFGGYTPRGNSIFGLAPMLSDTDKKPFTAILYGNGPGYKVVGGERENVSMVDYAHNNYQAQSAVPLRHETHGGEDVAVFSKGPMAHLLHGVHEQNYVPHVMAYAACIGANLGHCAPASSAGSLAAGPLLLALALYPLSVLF
TNAP act hiacc: activators of human TNAP at high phosphate acceptor concentration; P05186; purified TNAP, CDP-star luminescence, 1 M DEA, 30 min; stronger effect = higher value; 0 = EDTA background, 1 = DMSO-only activity; activation factor at 20 µM; 200,000 tested, under 10 active;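 active = activation factor at least 2 at 20 µM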
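Test system – human TNAP · Doses – 20 µM single point · Incubation – 30 min, room temperature · Signal – luminescent substrate turnover signal · Read-out basis – activation factor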
bCat KO growth: beta-catenin-lacking colon tumor cell growth suppression. HCT116 beta-catenin knockout viability, CellTiter-Glo, 60 h; stronger effect = lower value. viability, % at 10 µM. hit rate 1.5% among 140,000. AID 818;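 active = viability at or under a set limit, the compound median less 4 SD, cut at about 6% in these data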;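 also: 0% = Hyamine 1622 control at 20 µM and 100% = untreated cell control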
TNAP inh no acc: blocks human TNAP activity with no phosphate acceptor present; inhibition, % at 20 µM; AID 1012; purified TNAP, CDP-star luminescence, 30 min; hit rate 0.26% among 200,000; P05186;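 active = tissue-nonspecific alkaline phosphatase inhibition above about 50% at 20 µM in the single-dose screen, limit read from the data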;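 also: 0% = DMSO negative control and 100% = EDTA positive control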
An asterisk follows results filed as active; x = not tested or not shown. Hits are enriched below; roughly 9.6% of the tested compounds scored in any of these assays.

SMILES	Lmaj promast	PTEN del growth	TNAP inh hiacc	TNAP act hiacc	bCat KO growth	TNAP inh no acc
CCCC(=O)NC(=S)c1c(C)n(C)n(-c2ccccc2)c1=O	-8	x	1	1	x	-2
COCCn1nnnc1C(c1ccc(OC)c(OC)c1)N1CCN(c2nc3ccccc3s2)CC1 (stereo unspecified)	83*	x	-3	1	x	-10
O=C(COC(=O)c1cc(=O)c2ccccc2o1)NC1CCCC1	-6	x	4	1	x	-91
Cc1ccc(NC(=S)N2CCC(c3ccc(C)cc3)C2)cc1 (stereo unspecified)	2	x	-5	1	x	-27
COc1ccc(-n2cc(-c3ccc(C)cc3)[n+]3c2SCC3)cc1	100*	14	-6	1.1	15	-19
N#Cc1cccc(NC(=O)NCCc2c[nH]c3ccccc23)c1	90*	94	-4	1	100	-7
Cc1ccc(C2=N/C(=C\c3cccnc3)C(=O)O2)cc1	66*	104	-3	1	100	-4
Cc1nc2ccccn2c1C(=O)NNC(=S)Nc1ccc(Cl)cc1	-4	87	-7	1.1	90	-190
O=C1CCCC2=C1C(c1ccc(Cl)cc1)N1C(=O)CCSC1=N2 (stereo unspecified)	-2	102	-2	1	93	-5
COc1ccc(NS(=O)(=O)c2cc(OCC(N)=O)c(C)cc2Cl)cc1	76*	96	-2	1	93	-8
CC(C)(C)c1ccc(C(O)CCCN2CCC(C(O)(c3ccccc3)c3ccccc3)CC2)cc1 (stereo unspecified)	100*	0.8*	-4	1	0.7*	-10
CCOC(=O)N1CCN(c2ncc(C(F)(F)F)cc2Cl)CC1	-1	x	-7	1.1	x	-18
COc1ccc(NC(=S)Nc2cccc(S(=O)(=O)N3CCCCC3)c2)cc1	95*	80	-2	1	74	-4
Cc1ccc(O)c(-c2cc3ccccc3[nH]2)c1	59*	59	0	1	72	-6
CC(C)C(=O)N=C1SC2CS(=O)(=O)CC2N1Cc1ccccc1 (stereo unspecified)	52*	96	0	1	99	-9
CC(C)Nc1nnc(SC(C)C(=O)NCc2ccc3c(c2)OCO3)s1 (stereo unspecified)	-1	x	-8	1.1	x	-12
COc1ccc(C(=O)NC(NC(=O)c2ccc(OC)c(OC)c2)c2ccccc2F)cc1OC	-3	109	-2	1	85	-9
Cc1c(NC(=O)c2ccc(Br)s2)c(=O)n(-c2ccccc2)n1C	-2	x	-5	1	x	-9
Cc1ccccc1NC(=S)N(Cc1ccccc1)Cc1cccnc1	86*	x	-4	1	x	-13
